The values that follow come from ChEMBL document CHEMBL1687888, “Synthesis, hypoxia-selective cytotoxicity of new 3-amino-1,2,4-benzotriazine-1,4-dioxide derivatives” (Eur J Med Chem, 2011).

Usually IC50 stands for the concentration at which inhibition is half-maximal. Higher therefore signals lower potency.

Active and inactive are the calls of the source. No cut-off for these calls is given here.

Test [1] relates to SMMC-7721. Nature of the test: Cytotoxicity against human SMMC7721 cells for 72 hrs under hypoxic condition by MTT assay. Format: functional, cell-based. Conditions: SMMC-7721, 72 h. The essentials: (§1)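 RPMI-1640 with heat-inactivated 10% FBS plus penicillin/streptomycin; hypoxia 3% O2, 5% CO2 or normoxia 20% O2, 5% CO2, 37 °C. Compounds dissolved in DMSO at 10.0 mg/mL (stock), then diluted; cells seeded 5×10³ per well. Viability read by MTT kit; IC50 taken as concentration giving 50% absorbance inhibition versus control cells.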
(In general: Tetrazolium assays rely on reduction of a dye to a coloured formazan, in cell work by metabolically active cells.)

Test [2] deals with SMMC-7721. Nature of the test: Cytotoxicity against human SMMC7721 cells for 72 hrs under normoxic condition by MTT assay. Format: functional, cell-based. The note with it: SMMC-7721, 72 h. The essentials:
as §1

The subject of test [3] is K562. Nature of the test: Cytotoxicity against human K562 cells for 72 hrs under hypoxic condition by MTT assay. It counts as functional, cell-based. Conditions: K562, 72 h. The essentials:
as §1

The test system of test [4] is K562. Nature of the test: Cytotoxicity against human K562 cells for 72 hrs under normoxic condition by MTT assay. It counts as functional, cell-based. The note with it: K562, 72 h. The essentials: as §1
Test [5] relates to KB. Nature of the test: Cytotoxicity against human KB cells for 72 hrs under hypoxic condition by MTT assay. Format: functional, cell-based. The essentials: as §1
Test [6] concerns KB. Nature of the test: Cytotoxicity against human KB cells for 72 hrs under normoxic condition by MTT assay. It counts as functional, cell-based. The essentials: as §1
The subject of test [7] is A549. Nature of the test: Cytotoxicity against human A549 cells for 72 hrs under hypoxic condition by MTT assay. Format: functional, cell-based. Conditions: A549, 72 h. The gist of the method: as §1
The subject of test [8] is A549. Nature of the test: Cytotoxicity against human A549 cells for 72 hrs under normoxic condition by MTT assay. Conditions: A549, 72 h. Format: functional, cell-based. The essentials:
as §1

Test [9] concerns PC-3. Nature of the test: Cytotoxicity against human PC3 cells for 72 hrs under hypoxic condition by MTT assay. It counts as functional, cell-based. The note with it: PC-3, 72 h. The gist of the method:
as §1

The subject of test [10] is PC-3. Nature of the test: Cytotoxicity against human PC3 cells for 72 hrs under normoxic condition by MTT assay. It counts as functional, cell-based. The note with it: PC-3, 72 h. The gist of the method: as §1
In test [11] the test system is K562. Nature of the test: Induction of apoptosis in human K562 cells under normoxic condition assessed as DNA fragmentation at 10 uM for 48 hrs using propidium iodide by flow cytometry. It counts as functional, cell-based. The gist of the method:
(§2)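 K562 held under hypoxia (3% O2, 5% CO2) or normoxia (20% O2, 5% CO2) at 37 °C, treated 48 h. Cells washed in PBS, fixed in 75% ethanol at −20 °C overnight, RNase-treated 30 min at 37 °C, PI-stained 30 min at room temperature in the dark. DNA content and apoptotic fraction read by flow cytometry.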
Background: In flow cytometry, cells or beads pass a laser one at a time.

Test [12] relates to K562. Nature of the test: Induction of apoptosis in human K562 cells under hypoxic condition assessed as DNA fragmentation at 10 uM for 48 hrs using propidium iodide by flow cytometry. It counts as functional, cell-based. The gist of the method: as §2
Test [13] has as its system K562. Nature of the test: Induction of apoptosis in human K562 cells under normoxic condition assessed as accumulation at Sub-G1 phase at 10 uM for 48 hrs using propidium iodide by flow cytometry (reference value: 5.27%). It counts as functional.
For test [14], the system named is K562. Nature of the test: Induction of apoptosis in human K562 cells under hypoxic condition assessed as accumulation at Sub-G1 phase at 10 uM for 48 hrs using propidium iodide by flow cytometry (reference value: 13.03%). It counts as functional.
Test [15] concerns K562. Nature of the test: Induction of apoptosis in human K562 cells under hypoxic condition assessed as decrease in procaspase-3 level at 10 uM for 48 hrs by Western blotting. Format: functional, cell-based. The gist of the method:
(§3)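 K562 treated 48 h under hypoxia (3% O2) or normoxia (20% O2), 5% CO2, 37 °C. Lysis buffer: 150 mM NaCl, 50 mM Tris-HCl pH 8.0, 2 mM EGTA, 2 mM EDTA, 25 mM NaF, 25 mM β-glycerophosphate, 0.2% Triton X-100, 0.3% NP-40, 0.1 mM PMSF. Extracts immunoblotted for procaspase-3, cleaved caspase-3, PARP and XIAP.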
In general terms: In western blotting, separated proteins are transferred to a membrane and probed.

For test [16], the system named is K562. Nature of the test: Induction of apoptosis in human K562 cells under hypoxic condition assessed as decrease in XIAP level at 10 uM for 48 hrs by Western blotting. Format: functional, cell-based. The gist of the method: as §3
Test [17] relates to K562. Nature of the test: Induction of apoptosis in human K562 cells under hypoxic condition assessed as decrease in PARP level at 10 uM for 48 hrs by Western blotting. It counts as functional, cell-based. The gist of the method:
as §3

In test [18] the test system is K562. Nature of the test: Induction of apoptosis in human K562 cells under hypoxic condition assessed as caspase-3 cleavage at 10 uM for 48 hrs by Western blotting. Format: functional, cell-based. The essentials:
as §3

Test [19] relates to K562. Nature of the test: Induction of apoptosis in human K562 cells under hypoxic condition assessed as decrease in XIAP level at 10 uM for 48 hrs by Western blotting.
Test [20] deals with K562. Nature of the test: Induction of apoptosis in human K562 cells under hypoxic condition assessed as decrease in PARP level at 10 uM for 48 hrs by Western blotting.
For test [21], the system named is K562. Nature of the test: Induction of apoptosis in human K562 cells under hypoxic condition assessed as decrease in procaspase-3 level at 10 uM for 48 hrs by Western blotting.

`[O-][n+]1nc(NCOCc2ccc(C(F)(F)F)cc2)[n+]([O-])c2ccccc21`: the IC50 in the test on SMMC-7721 [1] was determined as 780 nM; with SMMC-7721 [2], 9.45 µM; in the test on K562 [3] it was 1.24 µM; in the test on K562 [4], 18.3 µM; in the test with KB [5], 19.8 µM; in the test on KB [6] it was 390 nM. Also, the IC50 in the test with A549 [7] was 4.27 µM; with A549 [8], 8.42 µM; in the test with PC-3 [9] it was 9.31 µM; with PC-3 [10], 7.65 µM. Further, the result in the test with K562 [11], in the test with K562 [12], in the test with K562 [15], in the test with K562 [16], in the test with K562 [17] and in the test on K562 [18] was Active. Also, the outcome with K562 [19], in the test with K562 [20] and with K562 [21] was Active. Also, the Activity with K562 [13] amounted to 9.5%; in the test on K562 [14] it was 32.11%.

Consider `COc1ccc(COCNc2n[n+]([O-])c3ccccc3[n+]2[O-])cc1`, for which the IC50 is 1150 nM in the test with SMMC-7721 [1]; 22 µM in the test on SMMC-7721 [2]; 0.66 µM in the test on K562 [3]; 20.1 µM with K562 [4]; 14.2 µM with KB [5]; 4060 nM with KB [6]. Moreover, the IC50 with A549 [7] turned out to be 3.32 µM; in the test on A549 [8], 7.64 µM; with PC-3 [9] it was 52.8 µM; in the test with PC-3 [10] it was 14.5 µM. Also, the result in the test with K562 [11], in the test with K562 [12], in the test on K562 [15], in the test on K562 [16], in the test with K562 [17] and in the test on K562 [18] was Active. In addition, the outcome in the test on K562 [19], in the test with K562 [20] and in the test on K562 [21] was Active. For the same molecule, the Activity is on record as 14.95% with K562 [13] and 54.24% in the test with K562 [14].

Consider `CCCCCOCNc1n[n+]([O-])c2ccccc2[n+]1[O-]`, for which the half-maximal inhibitory concentration (IC50) amounted to 3050 nM in the test with SMMC-7721 [1]; 17 µM in the test on SMMC-7721 [2]; 3.3 µM with K562 [3]; 14.5 µM in the test on K562 [4]; 39.5 µM with KB [5]; 1220 nM in the test with KB [6]. Moreover, the IC50 in the test with A549 [7] came to 2.9 µM; in the test with A549 [8] it was 6.46 µM; with PC-3 [9] it was 8.51 µM; with PC-3 [10], 9.2 µM.

`[O-][n+]1nc(NCOCc2ccccc2)[n+]([O-])c2ccccc21`: the IC50 came out at 4790 nM in the test on SMMC-7721 [1]; 20.1 µM in the test with SMMC-7721 [2]; 4.69 µM in the test on K562 [3]; 16.1 µM in the test with K562 [4]; 12.3 µM with KB [5]; 5720 nM in the test on KB [6]. Also, the IC50 worked out at 4.14 µM in the test with A549 [7], 10.8 µM with A549 [8], 11.9 µM in the test on PC-3 [9] and 13.4 µM in the test on PC-3 [10].

As to `CCCCCOCNc1n[n+]([O-])c2cc(OC)ccc2[n+]1[O-]`, the IC50 with SMMC-7721 [1] worked out at 550 nM; with SMMC-7721 [2] it was 12.9 µM; in the test with K562 [3] it was 0.45 µM; in the test with K562 [4] it was 7.11 µM; in the test with KB [5], 16.9 µM; in the test with KB [6] it was 2810 nM. In addition, the IC50 in the test on A549 [7] amounted to 2.51 µM; with A549 [8], 5.04 µM; with PC-3 [9] it was 30.9 µM; in the test on PC-3 [10] it was 3.63 µM.

Consider `COCNc1n[n+]([O-])c2ccccc2[n+]1[O-]`, for which the IC50 with SMMC-7721 [1] is 2480 nM; in the test with SMMC-7721 [2], 6.67 µM; in the test with K562 [3], 3.79 µM; in the test on K562 [4], 7.8 µM; in the test with KB [5], 9.07 µM; with KB [6], 1580 nM. Further, the IC50 in the test with A549 [7] was 2.77 µM; in the test on A549 [8], 7.45 µM; with PC-3 [9] it was 4.27 µM; in the test with PC-3 [10], 7.51 µM.

Take `CCOCNc1n[n+]([O-])c2ccccc2[n+]1[O-]`: the IC50 with SMMC-7721 [1] worked out at 4230 nM; with SMMC-7721 [2], 27.1 µM; in the test with K562 [3], 4.99 µM; in the test on K562 [4], 15.4 µM; in the test with KB [5] it was 22.5 µM; in the test with KB [6], 2800 nM. Besides, the IC50 with A549 [7] is 4.09 µM; in the test on A549 [8] it was 10.5 µM; in the test with PC-3 [9], 7.4 µM; in the test with PC-3 [10], 15.9 µM. Moreover, the outcome in the test with K562 [11], in the test on K562 [12], with K562 [15], with K562 [16], with K562 [17] and in the test with K562 [18] was Active. For the same molecule, the result in the test with K562 [19], in the test with K562 [20] and in the test with K562 [21] was Active. The figures for the Activity with K562 [13] and in the test with K562 [14] were 14.13% and 33.07%, respectively.

Take `CCCCOCNc1n[n+]([O-])c2ccccc2[n+]1[O-]`: the IC50 in the test on SMMC-7721 [1] was found to be 3990 nM; in the test with SMMC-7721 [2], 21.1 µM; in the test on K562 [3], 3.24 µM; with K562 [4] it was 17.6 µM; in the test with KB [5] it was 15.2 µM; in the test on KB [6], 1750 nM. In addition, the IC50 with A549 [7] is 2.32 µM; in the test on A549 [8] it was 6.31 µM; in the test with PC-3 [9], 6.01 µM; with PC-3 [10] it was 14.7 µM.

Take `[O-][n+]1nc(NCOC2CCCCC2)[n+]([O-])c2ccccc21`: the IC50 in the test with SMMC-7721 [1] was found to be 4170 nM; with SMMC-7721 [2], 28.2 µM; with K562 [3], 4.88 µM; in the test with K562 [4], 10.8 µM; in the test with KB [5] it was 22.1 µM; in the test on KB [6] it was 4390 nM. Further, the IC50 with A549 [7] is 1.2 µM; in the test on A549 [8], 5.18 µM; in the test with PC-3 [9], 6.67 µM; in the test with PC-3 [10], 3.25 µM.

With `COc1ccc2c(c1)[n+]([O-])nc(NCOCc1ccccc1)[n+]2[O-]`, the IC50 came out at 1190 nM in the test on SMMC-7721 [1]; 21.4 µM in the test on SMMC-7721 [2]; 0.24 µM in the test on K562 [3]; 27.5 µM in the test on K562 [4]; 18.1 µM with KB [5]; 2400 nM in the test with KB [6]. For the same molecule, the IC50 was determined as 4.47 µM with A549 [7], 2.5 µM in the test with A549 [8], 88.5 µM with PC-3 [9] and 8.58 µM in the test on PC-3 [10].
